From article PMC11168086 (RSC Advances, 2024)
Values after ≈ are worked out from the molar mass of the structure shown.

Columns and labels:
[1] = Kinetic aqueous solubility; format: physicochemical; conditions: PBS buffer, pH 7.4, aqueous buffer, kinetic from dmso stock
Method in brief: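 10 mM DMSO stocks were diluted into PBS pH 7.4 to a 500 μM target and shaken 2 h at room temperature. Samples were vacuum-filtered, diluted with acetonitrile to prevent precipitation, and scanned by UV-vis over 250–500 nm. Concentration was derived from a 3-point calibration at each compound's λmax.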

[2] = system: MCF7 (breast cancer) cells; experiment: MTT antiproliferative assay, MCF7; format: cell-based, human; conditions: for IC50: MCF-7, MTT, 72 h; for Lipophilic efficiency (LipE = pIC50 – logP): MCF-7
Method in brief: (§1)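 Cells from ECACC were grown in MEM with 10% FBS, non-essential amino acids and penicillin-streptomycin, at 37 °C and 5% CO2. Cells were seeded at 5000 per well, left overnight, then exposed to test compound 72 h. MTT was added for 4 h, and formazan was dissolved in DMSO (60 min, 37 °C) and read at 545 nm. Compounds giving >50% inhibition at 10 μM were rerun over 0.1–30 μM for IC50. Two independent experiments used five wells each, with cisplatin as positive control.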

[3] = system: HeLa (cervical cancers) cells; experiment: MTT antiproliferative assay, HeLa; format: cell-based, human; conditions: for IC50: Homo sapiens, 72 h
Method in brief: as §1

[4] = system: A2780 (ovarian cancer) cells; experiment: MTT antiproliferative assay, A2780; format: cell-based, human; conditions: for Lipophilic efficiency (LipE = pIC50 – logP): A2780; for IC50: Homo sapiens, A2780, 72 h
Method in brief: as §1

[5] = system: MDA-MB-231 (breast cancer) cells; experiment: MTT antiproliferative assay, MDA-MB-231; format: cell-based, human; conditions: for IC50: Homo sapiens, MDA-MB-231, 72 h, MDA-MB-231, MTT, 72 h; for Lipophilic efficiency (LipE = pIC50 – logP): MDA-MB-231
Method in brief: as §1

[6] = Intestinal-specific PAMPA; format: in vitro ADME; conditions: pH 6.5
Method in brief: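 Donor solutions at nominal 500 μM came from 10 mM DMSO stocks diluted in phosphate donor buffer, pH 6.5. The acceptor buffer held 5% DMSO. The membrane was phosphatidylcholine plus cholesterol in chloroform/dodecane/hexane (5:25:70 v/v). Plates were incubated 4 h at 37 °C, covered. Acceptor UV-vis absorbance was read over 250–500 nm. Pa was calculated by the Wohnsland–Faller equation from acceptor versus equilibrium absorbance at λmax.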

Row | SMILES | solubility kinetic at 2 h [1] [µM] | IC50 ([2]; Homo sapiens, MCF7, 72 h) [µM] | IC50 [3] [µM] | IC50 [4] [µM] | IC50 [5] [µM] | Papp at 4 h, 500 μM [6] [×10⁻⁶ cm/s] | IC50 [2] [µM] | Lipophilic efficiency (LipE = pIC50 – logP) [2] | Lipophilic efficiency (LipE = pIC50 – logP) [3] | Lipophilic efficiency (LipE = pIC50 – logP) [4] | Lipophilic efficiency (LipE = pIC50 – logP) [5]
1 | C[C@@H]1CC[C@@H]([C@](C)(O)CNCc2ccccc2F)[C@H](OCc2ccccc2)C1 [Compound 9a] | 1.4 ± 0.02 (≈ 0.54 µg/mL) | 8.6 | 6.5 | – | – | – | – | −0.21 | −0.09 | – | –
2 | C[C@@H]1CC[C@@H]([C@](C)(O)CNCc2ccc(F)cc2)[C@H](OCc2ccccc2)C1 [Compound 7a] | 2.5 ± 0.1 (≈ 0.964 µg/mL) | 20.3 | 24.3 | – | – | – | – | – | – | – | –
3 | C=C(COCc1ccc(F)cc1)[C@@H]1CC[C@@H](C)C[C@H]1OCc1ccc(F)cc1 [Compound 30b] | 17.6 ± 0.6 (≈ 6.8 µg/mL) | – | – | – | – | – | – | – | – | – | –
4 | COc1ccc(CNC[C@@](C)(O)[C@@H]2CC[C@@H](C)C[C@H]2OCc2ccccc2)cc1 [Compound 10a] | 25.7 ± 1 (≈ 10.2 µg/mL) | 1.9 | 4.3 | 7.3 | 5.7 | 20.6 ± 1.4 | – | 0.32 | −0.03 | −0.25 | −0.15
5 | C=C(COCc1ccccc1)[C@@H]1CC[C@@H](C)C[C@H]1OCc1ccccc1 [Compound 30a] | 40.8 ± 5 (≈ 14.3 µg/mL) | – | – | – | – | – | – | – | – | – | –
6 | C=C(C)[C@@H]1CC[C@@H](C)C[C@H]1OCc1ccc(OC)cc1 [Compound 2c] | 247 ± 2.8 (≈ 67.8 µg/mL) | – | – | – | – | 26.1 ± 5.4 | – | – | – | – | –
7 | COc1ccccc1CNC[C@@](C)(O)[C@@H]1CC[C@@H](C)C[C@H]1OCc1ccccc1 [Compound 12a] | 270 ± 21 (≈ 107 µg/mL) | 4.2 | 4.6 | 7.4 | 12.8 | 49.2 ± 4 | – | −0.01 | −0.05 | −0.26 | –
8 | C=C(COCc1ccc(OC)cc1)[C@@H]1CC[C@@H](C)C[C@H]1OCc1ccc(OC)cc1 [Compound 30c] | 31.5 ± 1.3 (≈ 12.9 µg/mL) | – | 24.7 | – | – | – | – | – | – | – | –
9 | C[C@@H]1CC[C@@H]([C@](C)(O)Cn2ccnc2)[C@H](OCc2ccccc2)C1 [Compound 14a] | 4.1 ± 0.7 (≈ 1.35 µg/mL) | – | 24.5 | – | – | – | – | – | – | – | –
10 | C[C@@H]1CC[C@@H]([C@@](C)(O)Cn2cnc3ccccc32)[C@H](OCc2ccccc2)C1 [Compound 15b] | 34.6 ± 1.1 (≈ 13.1 µg/mL) | 9.4 | 6.5 | 10.9 | 27.6 | 26.3 ± 4.6 | – | −0.10 | 0.06 | – | –
11 | COc1ccc(COC[C@@](O)(CNCc2ccccc2)[C@@H]2CC[C@@H](C)C[C@H]2OCc2ccc(OC)cc2)cc1 [Compound 50a] | 202 ± 1 (≈ 108 µg/mL) | 1.4 | 3.7 | 1.6 | 2.2 | 32.4 ± 7.6 | – | −0.83 | −1.23 | −0.88 | −1.01
12 | C[C@@H]1CC[C@@H]([C@](C)(O)CNCc2cccc(F)c2)[C@H](OCc2ccccc2)C1 [Compound 8a] | 31.8 ± 1 (≈ 12.3 µg/mL) | 3.5 | 5.2 | 9.3 | 9.9 | 9.8 ± 1.2 | – | 0.17 | 0.00 | −0.25 | −0.28
13 | COc1cccc(CNC[C@@](C)(O)[C@@H]2CC[C@@H](C)C[C@H]2OCc2ccccc2)c1 [Compound 11a] | 82 ± 2.2 (≈ 32.6 µg/mL) | 2 | 6.3 | 12.5 | 11.7 | 1.8 ± 0.5 | – | 0.32 | −0.19 | – | –
14 | C[C@@H]1CC[C@@H]([C@](C)(O)CNCc2cccc3ccccc23)[C@H](OCc2ccccc2)C1 [Compound 13a] | 2.1 ± 0.1 (≈ 0.877 µg/mL) | 4.3 | 5.4 | 13.7 | 25 | – | – | −0.94 | −1.04 | – | –
15 | C[C@@H]1CC[C@@H]([C@@](O)(COCc2ccccc2)Cn2ccnc2)[C@H](OCc2ccccc2)C1 [Compound 42a] | 7.7 ± 0.7 (≈ 3.35 µg/mL) | – | – | – | – | – | – | – | – | – | –
16 | C[C@@H]1CC[C@@H]([C@](O)(COCc2ccccc2)Cn2ccnc2)[C@H](OCc2ccccc2)C1 [Compound 42b] | 5.2 ± 0.3 (≈ 2.26 µg/mL) | – | – | – | – | – | – | – | – | – | –
17 | C=C(C)[C@@H]1CC[C@@H](C)C[C@H]1OCc1ccc(F)cc1 [Compound 2b] | 90 ± 4.8 (≈ 23.6 µg/mL) | – | – | – | – | 50.7 ± 4.7 | – | – | – | – | –
18 | C=C(C)[C@@H]1CC[C@@H](C)C[C@H]1OCc1ccccc1 [Compound 2a, O-benzyl isopulegol] | 1.1 ± 0.01 (≈ 0.269 µg/mL) | – | – | – | – | – | – | – | – | – | –

The remaining molecules from weak to strong by IC50 [3], led by results:

Row | solubility kinetic at 2 h [1] [µM] | IC50 ([2]; Homo sapiens, MCF7, 72 h) [µM] | IC50 [3] [µM] | IC50 [4] [µM] | IC50 [5] [µM] | Papp at 4 h, 500 μM [6] [×10⁻⁶ cm/s] | IC50 [2] [µM] | SMILES | Lipophilic efficiency (LipE = pIC50 – logP) [2] | Lipophilic efficiency (LipE = pIC50 – logP) [3] | Lipophilic efficiency (LipE = pIC50 – logP) [4] | Lipophilic efficiency (LipE = pIC50 – logP) [5]
19 | 97 ± 2.8 (≈ 49.4 µg/mL) | 0.96 | 3 | 2.1 | 2.7 | 23.2 ± 2.7 | – | C[C@@H]1CC[C@@H]([C@@](O)(CNCc2ccccc2)COCc2ccc(F)cc2)[C@H](OCc2ccc(F)cc2)C1 [Compound 44b] | −0.63 | −1.12 | −0.97 | −1.08
20 | 259 ± 1.3 (≈ 143 µg/mL) | 1.6 | 2.8 | 1.5 | 1.9 | 19.7 ± 1.6 | – | COc1ccc(COC[C@@](O)(CNCc2ccc(F)cc2)[C@@H]2CC[C@@H](C)C[C@H]2OCc2ccc(OC)cc2)cc1 [Compound 51a] | −0.84 | −1.08 | −0.80 | –
21 | 3.3 ± 0.01 (≈ 1.21 µg/mL) | 2.3 | 2.8 | 2.6 | 3.4 | – | – | C[C@@H]1CC[C@@H]([C@](C)(O)CNCc2ccccc2)[C@H](OCc2ccccc2)C1 [Compound 6a] | 0.18 | 0.09 | 0.12 | 0.01
22 | 1 ± 0.03 (≈ 0.524 µg/mL) | 5.9 | 2.6 | 5 | 3.6 | – | – | C[C@@H]1CC[C@@H]([C@](O)(CNCc2cccc3ccccc23)COCc2ccccc2)[C@H](OCc2ccccc2)C1 [Compound 41a] | −2.64 | −2.28 | −2.57 | −2.42
23 | 2.8 ± 0.2 (≈ 1.33 µg/mL) | 2 | 2.6 | 4.1 | 4 | – | – | C[C@@H]1CC[C@@H]([C@](O)(CNCc2ccccc2)COCc2ccccc2)[C@H](OCc2ccccc2)C1 [Compound 34a] | −1.05 | −1.16 | −1.36 | −1.35
24 | 0.5 ± 0.01 (≈ 0.262 µg/mL) | 5.7 | 2.5 | 4.1 | 2.6 | – | – | C[C@@H]1CC[C@@H]([C@@](O)(CNCc2cccc3ccccc23)COCc2ccccc2)[C@H](OCc2ccccc2)C1 [Compound 41b] | −2.62 | −2.27 | −2.48 | −2.28
25 | 88 ± 0.9 (≈ 47.5 µg/mL) | < 1 | 2.5 | 1.5 | 1.9 | 29.5 ± 3.6 | 0.9 | COc1ccc(CNC[C@](O)(COCc2ccc(F)cc2)[C@@H]2CC[C@@H](C)C[C@H]2OCc2ccc(F)cc2)cc1 [Compound 46a] | – | −1.33 | −1.12 | −1.22
26 | 8 ± 1 (≈ 3.79 µg/mL) | 3.7 | 2.3 | 3.3 | 3.4 | – | – | C[C@@H]1CC[C@@H]([C@@](O)(CNCc2ccccc2)COCc2ccccc2)[C@H](OCc2ccccc2)C1 [Compound 34b] | −1.32 | −1.11 | −1.26 | −1.28
27 | 163 ± 1.6 (≈ 83.1 µg/mL) | 0.88 | 1.3 | 2.2 | 1.5 | 28.8 ± 2.9 | – | C[C@@H]1CC[C@@H]([C@](O)(CNCc2ccccc2)COCc2ccc(F)cc2)[C@H](OCc2ccc(F)cc2)C1 [Compound 44a] | −0.59 | −0.78 | −1.00 | −0.81
